According to ChEMBL document CHEMBL1139595, “Inhibition of IKK-2 by 2-[(aminocarbonyl)amino]-5-acetylenyl-3-thiophenecarboxamides” (Bioorg Med Chem Lett, 2005):
pIC50: −log10 of the molar value.

Columns and labels:
[1] = biological target: T1, Inhibitor of nuclear factor kappa-B kinase subunit beta (Homo sapiens, UniProt O14920); assay: Inhibitory concentration against human recombinant I-kappa-B-kinase 2 from 3 experiments
T1 sequence (O14920 whole entry): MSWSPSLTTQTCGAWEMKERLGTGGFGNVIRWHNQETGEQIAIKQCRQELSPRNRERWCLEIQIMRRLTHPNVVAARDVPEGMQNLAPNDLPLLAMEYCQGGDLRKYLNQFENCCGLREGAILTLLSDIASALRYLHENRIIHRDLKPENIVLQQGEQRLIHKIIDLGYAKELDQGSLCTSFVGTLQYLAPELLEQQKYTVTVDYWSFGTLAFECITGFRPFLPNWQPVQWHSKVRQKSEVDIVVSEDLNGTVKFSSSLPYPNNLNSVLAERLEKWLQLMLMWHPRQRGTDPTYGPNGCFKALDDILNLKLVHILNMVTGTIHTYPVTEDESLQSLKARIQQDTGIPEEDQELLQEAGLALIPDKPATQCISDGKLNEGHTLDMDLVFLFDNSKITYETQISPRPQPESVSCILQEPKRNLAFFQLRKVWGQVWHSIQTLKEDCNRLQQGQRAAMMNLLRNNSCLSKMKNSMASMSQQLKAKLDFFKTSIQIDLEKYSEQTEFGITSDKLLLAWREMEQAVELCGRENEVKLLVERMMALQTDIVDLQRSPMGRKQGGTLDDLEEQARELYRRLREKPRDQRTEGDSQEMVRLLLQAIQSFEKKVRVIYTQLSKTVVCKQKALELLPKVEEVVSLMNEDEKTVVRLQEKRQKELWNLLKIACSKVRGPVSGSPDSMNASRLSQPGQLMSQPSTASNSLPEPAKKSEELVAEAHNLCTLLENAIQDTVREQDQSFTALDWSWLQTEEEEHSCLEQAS

[2] = Inhibitory concentration against interleukin-8 production in rheumatoid arthritis-derived synovial fibroblasts (RASFs) from 2 experiments; assay type: functional; settings: Homo sapiens
In short: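 Primary RASF from knee synovectomy tissue, grown in DMEM high glucose with 15% bovine serum and gentamicin. 1.5×10^4 cells/well attached overnight, moved to DMEM with 1% serum. Pre-treated 1 h with a seven-point dose series in 0.2% Me₂SO, then stimulated overnight with 1 ng/mL IL-1β. IL-8 in supernatant measured by ELISA; IC50 from curve.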

[3] = Lethal concentration towards rheumatoid arthritis-derived synovial fibroblasts using Alamar Blue reagent; assay type: functional; settings: Homo sapiens; read-out: LC50 (the source's name)
In short: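 Primary RASF from knee synovectomy tissue, cultured in DMEM high glucose with 15% bovine serum; 1.5×10^4 cells/well in 1% serum, pre-treated 1 h with seven-point inhibitor doses in 0.2% Me2SO, then stimulated overnight with 1 ng/mL IL-1β. After removing the supernatant, Alamar Blue added, 2.5 h at 37 °C, 5% CO2; fluorescence read, LC50 derived.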

[4] = biological target: T2, Inhibitor of nuclear factor kappa-B kinase subunit beta (Homo sapiens) (UniProt O14920); assay: Ratio of inhibitory concentration of rheumatoid arthritis-derived synovial fibroblasts to human recombinant I-kappa-B-kinase 2; assay type: functional
T2 sequence (whole entry): T1 sequence (O14920 whole entry)

| SMILES | pIC50 [1] | pIC50 [2] | CC50 [3] [nM] | Ratio [4] |
| --- | --- | --- | --- | --- |
| NC(=O)Nc1sc(C#Cc2cccc(NC(=O)c3ccccc3)c2)cc1C(N)=O | 6.15 |  |  |  |
| CS(=O)(=O)Nc1cccc(C#Cc2cc(C(N)=O)c(NC(N)=O)s2)c1 | 6.34 | 4.89 | > 30000 | 28 |
| NC(=O)Nc1sc(C#Cc2ccccc2Cl)cc1C(N)=O | 6.00 |  |  |  |
| NC(=O)Nc1sc(C#Cc2ccsc2)cc1C(N)=O | 6.38 | 5.93 | > 30000 | 2.8 |
| COC(=O)NCCC(=O)Nc1cccc(C#Cc2cc(C(N)=O)c(NC(N)=O)s2)c1 | 5.36 |  |  |  |
| CN(C)CC(=O)Nc1cccc(C#Cc2cc(C(N)=O)c(NC(N)=O)s2)c1 | 5.73 |  |  |  |
| NC(=O)Nc1sc(C#Cc2cccc(NC(=O)c3ccccn3)c2)cc1C(N)=O | < 4.70 |  |  |  |
| NC(=O)Nc1sc(C#Cc2cccc(NC(=O)c3ccncc3)c2)cc1C(N)=O | 5.73 |  |  |  |
| NC(=O)Nc1sc(C#Cc2csc(CO)c2)cc1C(N)=O | 6.71 | 5.95 | > 30000 | 5.8 |
| NC(=O)c1sc(-c2ccsc2)cc1N | 4.95 |  |  |  |
| CC(=O)Nc1cccc(C#Cc2cc(C(N)=O)c(NC(N)=O)s2)c1 | 6.02 |  |  |  |
| NC(=O)Nc1sc(C#CC2CC2)cc1C(N)=O | 6.56 | 5.51 | > 30000 | 11 |
| NC(=O)Nc1sc(C#Cc2cccc(NC(=O)C(F)(F)F)c2)cc1C(N)=O | 6.01 |  |  |  |
| Cc1ccccc1C#Cc1cc(C(N)=O)c(NC(N)=O)s1 | 6.15 |  |  |  |
| NC(=O)Nc1sc(C#Cc2ccccc2F)cc1C(N)=O | 6.21 |  |  |  |
| NC(=O)Nc1sc(C#Cc2cccc(N)c2)cc1C(N)=O | 6.15 |  |  |  |
| NC(=O)Nc1sc(C#Cc2cccc(O)c2)cc1C(N)=O | 6.52 | 6.24 | 2720 | 1.9 |
| CCC(O)c1cc(C#Cc2cc(C(N)=O)c(NC(N)=O)s2)cs1 (stereo not drawn) | 6.33 |  |  |  |
| NC(=O)Nc1sc(C#Cc2cccc(NC(=O)c3cccnc3)c2)cc1C(N)=O | 6.25 |  |  |  |
| N#Cc1cc(C#Cc2cc(C(N)=O)c(NC(N)=O)s2)cs1 | 6.48 | 6.08 | > 30000 | 2.5 |
| CC(C)C(O)c1cc(C#Cc2cc(C(N)=O)c(NC(N)=O)s2)cs1 (stereo not drawn) | 6.25 |  |  |  |
| NC(=O)Nc1sc(C#Cc2cccc(F)c2)cc1C(N)=O | 6.48 | 5.78 | > 30000 | 5 |
